Laboratory results from ChEMBL document CHEMBL2021842, “COMPARE analysis of the toxicity of an iminoquinone derivative of the imidazo[5,4-f]benzimidazoles with NAD(P)H:quinone oxidoreductase 1 (NQO1) activity and computational docking of quinones as NQO1 substrates” (Bioorg Med Chem, 2012).

How the values were obtained:
HeLa = test: Cytotoxicity against human HeLa cells assessed as reduction in mean cell viability after 72 hrs by MTT assay; assay type: functional, cell-based
How it was run: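 HeLa-CCL-2 cells in DMEM with 10% heat-inactivated FBS, 2 mM L-glutamine and nonessential amino acids. Plated at 1000 cells/well with 24 h adherence. Treated in ethanol (1% final) for 72 h at 37 °C under 5% CO₂, with ethanol controls. Absorbance of DMSO-dissolved formazan at 550 nm, 690 nm reference. IC₅₀ by nonlinear regression of percent viability.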

[1] = Cytotoxicity against human GM00637 cells assessed as reduction in mean cell viability after 72 hrs by MTT assay; assay type: cell-based; conditions: GM00637, 72 h
How it was run: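 SV40-transformed normal skin fibroblasts (GM00637) in MEM Eagle–Earle BSS with 15% heat-inactivated FBS, 2 mM L-glutamine, 2× amino acids and vitamins. Seeded at 10,000 cells/well and left 24 h to adhere. Ethanol-delivered compound (1% final) for 72 h at 37 °C, 5% CO₂. MTT formazan in DMSO read at 550/690 nm. Viability relative to vehicle; IC₅₀ by nonlinear regression.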

DU-145 = test: Cytotoxicity against human DU145 cells assessed as reduction in mean cell viability after 72 hrs by MTT assay; assay type: functional, cell-based; conditions: DU-145, 72 h
How it was run: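 DU-145 prostate cells in RPMI-1640 with 10% heat-inactivated FBS, penicillin–streptomycin and 2 mM L-glutamine. Seeded at 2000 cells/well and left 24 h to adhere. Compound added in ethanol (1% final) for 72 h at 37 °C, 5% CO₂, with ethanol-only controls. Formazan dissolved in DMSO and read at 550 nm (690 nm reference). IC₅₀ derived by nonlinear regression of viability versus vehicle.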

SMILES	IC50 (HeLa) [nM]	IC50 [1] [nM]	IC50 (DU-145) [nM]
O=C1c2nc3n(c2C(=O)c2c1nc1n2CCCC1)CCCC3	3330	> 5000	1730
O=C1c2nc3n(c2C(=O)c2nc4n(c21)CCCC4)CCC3	950	1270	790
O=C1c2nc3n(c2C(=O)c2nc4n(c21)CCCCC4)CCCCC3	1780	> 5000	4460
CCCCn1cnc2c1C(=O)c1nc3n(c1C2=O)CCCC3	1280	2120	1350
